According to ChEMBL document CHEMBL1129428 (J Med Chem, 1996):
Where “and” joins values, the source holds several entries; their conditions need not be identical. Identical values can stand only once.

Key:
Mus musculus [1] = assay: Anticonvulsant activity after intraperitoneal injection into mice by using MES screen test after 0.5 hr; assay type: functional
Mus musculus [2] = assay: Anticonvulsant activity after intraperitoneal injection into mice measured in a maximal electroshock scree (MES) screen; assay type: functional
Mus musculus [3] = assay: Anticonvulsant activity after intraperitoneal injection into mice by using scPTZ screen after 0.5 hr; assay type: functional
Mus musculus [4] = assay: Toxicity after intraperitoneal injection into mice by using toxicity screen test after 0.5 hr; assay type: organism-based; conditions: in vivo, ip
Method in brief: (§1)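 Mice injected intraperitoneally at 30, 100 and 300 mg/kg and examined 0.5 and 4 h afterwards. Each entry is the minimum dose giving activity (MES protection, scPTZ protection, or rotorod failure for neurotoxicity) in half or more of the mice. Activity is called absent if nothing occurs at 300 mg/kg.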

Mus musculus [5] = assay: Compound was tested for toxicity after intraperitoneal injection into mice by using toxicity screen test after 4 hr; assay type: organism-based; conditions: in vivo, ip; method in brief: as §1
Rattus norvegicus [6] = assay: Compound was tested for anticonvulsant activity after Oral Administration into Rats by using MES screen test after 0.25h,dose 12.5 mg/kg; No activity was demonstarted; assay type: functional, organism-based; parameters: dose 12.5 mg/kg
Method in brief: (§2)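 Rats received the compound orally. […] Rats were tested in the MES screen at 0.25, 0.5, 1, 2 and 4 h. Each value is the number of rats protected out of 4. The test followed NINDS procedures.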

Rattus norvegicus [7] = assay: Compound was tested for anticonvulsant activity after Oral Administration into Rats by using MES screen test after 4h,dose 12.5 mg/kg; number of rats out of four which were protected; assay type: functional; method in brief: as §2
Rattus norvegicus [8] = assay: Anticonvulsant activity after oral administration into rats; assay type: functional; parameters: concentration or dose not given beside the values
Rattus norvegicus [9] = assay: Compound was tested for anticonvulsant activity after Oral Administration into Rats by using MES screen test after 1h,dose 12.5 mg/kg; number of rats out of four which were protected; assay type: functional; method in brief: as §2
Rattus norvegicus [10] = assay: Compound was tested for anticonvulsant activity after Oral Administration into rat by using MES screen test after 2 hr dose 12.5 mg/kg; assay type: functional
Mus musculus [11] = assay: Compound was tested for anticonvulsant activity after intraperitoneal injection into mice by using MES screen test after 1 hr; assay type: functional; conditions: ip
Method in brief: (§3)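 Quantitative intraperitoneal mouse testing in the MES, scPTZ or rotorod neurotoxicity screens at the peak time given for each compound (0.25–2 h). ED50 or TD50 reported in mg/kg with 95% CI and slope (SE).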

Mus musculus [12] = assay: Compound was tested for anticonvulsant activity after intraperitoneal injection into mice by using scPTZ screen test after 2 hr; assay type: functional; conditions: ip; method in brief: as §3
[13] = Compound was tested for toxicity after intraperitoneal injection into mice by using neurotoxicity screen test after 2 hr; assay type: organism-based; conditions: mouse, in vivo, ip; method in brief: as §3
Rattus norvegicus [14] = assay: Compound was tested for anticonvulsant activity after Oral Administration into rat by using MES screen test after 2 hr; assay type: functional
Method in brief: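 Rats dosed orally, typically at 50 mg/kg first, then mostly 12.5 mg/kg (some compounds at 30 mg/kg), and tested by maximal electroshock. Four rats per compound, scored at 0.25, 0.5, 1, 2 and 4 h as the number of rats protected out of 4.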

[15] = Compound was tested for toxicity after oral administration in rat by using neurotoxicity screen test after 4 hr; assay type: organism-based; conditions: in vivo
Method in brief: (§4)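 Rat neurotoxicity after oral dosing, observed at 0.25, 0.5, 1, 2, 4, 6, 8 and 24 h (8 h omitted for one compound).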

[16] = Protection index = TD50/ED50; assay type: ADME; conditions: read-out: PI
Rattus norvegicus [17] = species: Rattus norvegicus; assay: Protection index = TD50/ED50 (MES); assay type: ADME, organism-based; conditions: in vivo
Rattus norvegicus [18] = assay: Compound was tested for anticonvulsant activity after Oral Administration into Rats by using MES screen test after 2h,dose 12.5 mg/kg; number of rats out of four which were protected; assay type: functional; method in brief: as §2
[19] = Compound was tested for toxicity after intraperitoneal injection into mice by using neurotoxicity screen test after 0.5 hr; conditions: mouse, in vivo, ip
[20] = Compound was tested for toxicity after oral administration in rat by using neurotoxicity screen test after 0.25-24 hr; assay type: organism-based; conditions: in vivo; method in brief: as §4
Mus musculus [21] = assay: Compound was tested for anticonvulsant activity after intraperitoneal injection into mice by using scPTZ screen test after 1 hr; assay type: functional; conditions: ip; method in brief: as §3
Rattus norvegicus [22] = assay: Compound was tested for anticonvulsant activity after Oral Administration into Rats by using MES screen test after 4h,dose 15 mg/kg; number of rats out of four which were protected; assay type: functional; method in brief: as §2
Rattus norvegicus [23] = assay: Compound was tested for anticonvulsant activity after Oral Administration into Rats by using MES screen test after 0.25h,dose 15 mg/kg; No activity was demonstarted; assay type: functional, organism-based; parameters: dose 15 mg/kg; method in brief: as §2
Rattus norvegicus [24] = assay: Compound was tested for anticonvulsant activity after Oral Administration into Rats by using MES screen test after 0.5h,dose 15 mg/kg; No activity was demonstarted; assay type: functional, organism-based; parameters: dose 15 mg/kg; method in brief: as §2
Rattus norvegicus [25] = assay: Compound was tested for anticonvulsant activity after Oral Administration into Rats by using MES screen test after 1h,dose 15 mg/kg; number of rats out of four which were protected; assay type: functional; method in brief: as §2
Rattus norvegicus [26] = assay: Compound was tested for anticonvulsant activity after Oral Administration into Rats by using MES screen test after 2h,dose 15 mg/kg; number of rats out of four which were protected; assay type: functional; method in brief: as §2
Mus musculus [27] = assay: Anticonvulsant activity after intraperitoneal injection into mice by using MES screen test after 0.25 hr; assay type: functional
Mus musculus [28] = assay: Compound was tested for anticonvulsant activity after intraperitoneal injection into mice by using scPTZ screen test after 0.25 hr; assay type: functional; conditions: ip; method in brief: as §3
[29] = Compound was tested for toxicity after intraperitoneal injection into mice by using neurotoxicity screen test after 0.25 hr; conditions: mouse, in vivo, ip
[30] = Compound was tested for toxicity after oral administration in rat by using neurotoxicity screen test after 0.5 hr; conditions: in vivo

SMILES | Dose (Mus musculus [1]) [mg/kg] | Dose (Mus musculus [2]) [mg/kg] | Dose (Mus musculus [3]) [mg/kg] | Dose (Mus musculus [4]) [mg/kg] | Dose (Mus musculus [5]) [mg/kg] | Activity (Rattus norvegicus [6]) | Activity (Rattus norvegicus [7]) | Activity (Rattus norvegicus [8]) | Activity (Rattus norvegicus [9]) | other results
NC(=O)N/N=C/c1ccc(Oc2cc(F)ccc2F)cc1 | 100 | 300 | 100 | 300 | 300 | No activity | 1 | 1 | 1 | ED50 (Rattus norvegicus [10]): 11.4 mg/kg
CC/C(=N/NC(N)=O)c1ccc(Oc2ccc(F)cc2)cc1 | 30 | 30 | 100 | 300 | 100 | No activity | 4 | 2 | 4 | ED50 (Mus musculus [11]): 5.46 mg/kg; ED50 (Mus musculus [12]): 12.8 mg/kg; TD50 at 2 h [13]: 35.3 mg/kg; ED50 (Rattus norvegicus [14]): 4.25 mg/kg; TD50 at 4 h [15]: > 72 mg/kg; selectivity ratio [16]: 2.75; PI (Rattus norvegicus [17]): 6.45 and 16.9; Activity (Rattus norvegicus [18]): 4
O=C1NC(=O)C(c2ccccc2)(c2ccccc2)N1 [PHENYTOIN] | 30 | 30 |  | 100 | 100 |  |  |  |  | TD50 at 0.5 h [19]: 41.2 mg/kg; TD50 [20]: > 500 mg/kg; ED50 (Mus musculus [21]): > 50 mg/kg
CCC(C)(C)c1ccc(Oc2ccc(/C=N/NC(N)=O)cc2)cc1 | 300 |  |  |  |  |  |  |  |  | Activity (Rattus norvegicus [22]): 4; Activity (Rattus norvegicus [23]): No activity; Activity (Rattus norvegicus [24]): No activity; Activity (Rattus norvegicus [25]): 2; Activity (Rattus norvegicus [26]): 3
CCCC(CCC)C(=O)O [VALPROIC ACID] |  |  | 300 |  |  |  |  |  |  | ED50 (Mus musculus [27]): 287 mg/kg; ED50 (Mus musculus [28]): 209 mg/kg; TD50 at 0.25 h [29]: 483 mg/kg; TD50 at 0.5 h [30]: 859 mg/kg
